In ChEMBL document CHEMBL3632499, “Synthesis and Antiproliferative Activity Evaluation of the Disulfide-Containing Cyclic Peptide Thiochondrilline C and Derivatives” (J Nat Prod, 2015):
Converted amounts (≈) assume the structure as drawn.

Legend:
SNB-19 = assay: Antiproliferative activity against human SNB19 cells; format: functional; conditions: read-out: LC50 (the source's name)
How it was run: (§1)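 Run in the National Cancer Institute 60 cancer cell line panel. Read-outs: GI50, the concentration causing 50% growth inhibition; TGI, the concentration causing total growth inhibition; LC50, the concentration causing 50% net cell killing. Values are averages ± SEM from two independent determinations.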

UACC-62 = assay: Antiproliferative activity against human UACC62 cells; format: functional; how it was run: as §1
[1] = Aqueous solubility of the compound; format: physicochemical; conditions: buffer
TK-10 = assay: Antiproliferative activity against human TK10 cells; format: functional; how it was run: as §1
MDA-MB-468 = assay: Antiproliferative activity against human MDA-MB-468 cells; format: functional
How it was run: (§2)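 Profiled in the National Cancer Institute 60 cancer cell line screen. Reported GI50 is the concentration giving 50% growth inhibition, TGI the concentration giving total growth inhibition, and LC50 the concentration giving 50% net cell killing. Values are averages ± SEM from two independent determinations.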

SNB-75 = assay: Antiproliferative activity against human SNB75 cells; format: functional; how it was run: as §1
[2] = Antiproliferative activity against human NCI-ADR-RES cells; format: functional; how it was run: as §2
UO-31 = assay: Antiproliferative activity against human UO31 cells; format: functional; how it was run: as §1
IGROV-1 = assay: Antiproliferative activity against human IGROV1 cells; format: functional; how it was run: as §2
SK-MEL-2 = assay: Antiproliferative activity against human SK-MEL-2 cells; format: functional; how it was run: as §2
K562 = assay: Antiproliferative activity against human K562 cells; format: functional; how it was run: as §2
HL-60(TB) = assay: Antiproliferative activity against human HL-60(TB) cells; format: functional
How it was run: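 Tested in the NCI 60 human cancer cell line panel. GI50 is the concentration giving 50% growth inhibition; TGI (total growth inhibition) and LC50 (50% net cell killing) were also derived. Values are the mean ± SEM of two independent determinations.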

CAKI-1 = assay: Antiproliferative activity against human Caki1 cells; format: functional; how it was run: as §2
Malme-3M = assay: Antiproliferative activity against human MALME-3M cells; format: functional; how it was run: as §2
DU-145 = assay: Antiproliferative activity against human DU145 cells; format: functional; how it was run: as §2
KM12 = assay: Antiproliferative activity against human KM12 cells; format: functional; how it was run: as §2
[3] = Antiproliferative activity against human COLO205 cells; format: functional; how it was run: as §2
HCT-15 = assay: Antiproliferative activity against human HCT15 cells; format: functional; how it was run: as §2
[4] = Antiproliferative activity against human HCC2998 cells; format: functional; how it was run: as §2
SK-MEL-5 = assay: Antiproliferative activity against human SK-MEL-5 cells; format: functional; how it was run: as §2
ACHN = assay: Antiproliferative activity against human ACHN cells; format: functional; how it was run: as §2
SK-MEL-28 = assay: Antiproliferative activity against human SK-MEL-28 cells; format: functional; how it was run: as §2
A498 = assay: Antiproliferative activity against human A498 cells; format: functional; how it was run: as §2
[5] = Antiproliferative activity against human LOXIMVI cells; format: functional; conditions: LOX IMVI; how it was run: as §2
T47D = assay: Antiproliferative activity against human T47D cells; format: functional; how it was run: as §1
NCI-H460 = assay: Antiproliferative activity against human NCI-H460 cells; format: functional; how it was run: as §2
UACC-257 = assay: Antiproliferative activity against human UACC257 cells; format: functional; how it was run: as §1
NCI-H226 = assay: Antiproliferative activity against human NCI-H226 cells; format: functional; how it was run: as §2
HT-29 = assay: Antiproliferative activity against human HT-29 cells; format: functional; how it was run: as §2
OVCAR-3 = assay: Antiproliferative activity against human OVCAR3 cells; format: functional; how it was run: as §2
[6] = Half life in mouse plasma; format: ADME, cell-free
NCI-H322M = assay: Antiproliferative activity against human NCI-H322M cells; format: functional; how it was run: as §2
[7] = Antiproliferative activity against human SF539 cells; format: functional; how it was run: as §2
[8] = read-out: LC50 (the source's name)

C[C@H](NC(=O)[C@@H]1CSSC[C@@H](NC(=O)c2nc3ccccc3cc2O)C(=O)NCC(=O)N1C)c1ccccc1
CC50 (SNB-19): > 50 µM
GI50 (UACC-62): 5.7 µM
TGI (UACC-62): 13.3 µM
CC50 (UACC-62; [8]): 30.2 µM
solubility [1]: 4.5 µg/mL (≈ 7.93 µM)
GI50 (TK-10): 8.1 µM
TGI (TK-10): 15.4 µM
CC50 (TK-10; [8]): 29.7 µM
GI50 (MDA-MB-468): 6 µM
TGI (MDA-MB-468): 13.3 µM
CC50 (MDA-MB-468; [8]): 29.8 µM
GI50 (SNB-75): 7.7 µM
TGI (SNB-75): > 50 µM
CC50 (SNB-75; [8]): > 50 µM
GI50 [2]: 11 µM
TGI [2]: > 50 µM
CC50 [2, 8]: > 50 µM
GI50 (UO-31): 5.8 µM
TGI (UO-31): 13.3 µM
CC50 (UO-31; [8]): 30.8 µM
GI50 (IGROV-1): 4 µM
TGI (IGROV-1): 12.9 µM
CC50 (IGROV-1; [8]): 37.6 µM
GI50 (SK-MEL-2): 2.6 µM
TGI (SK-MEL-2): 10.1 µM
CC50 (SK-MEL-2; [8]): 27.1 µM
GI50 (K562): 0.7 µM
TGI (K562): 3.1 µM
CC50 (K562; [8]): > 50 µM
GI50 (HL-60(TB)): 1.2 µM
TGI (HL-60(TB)): 5.1 µM
CC50 (HL-60(TB); [8]): 38.8 µM
GI50 (CAKI-1): 7.3 µM
TGI (CAKI-1): 18.5 µM
CC50 (CAKI-1; [8]): 47.4 µM
GI50 (Malme-3M): 6.1 µM
TGI (Malme-3M): 14 µM
CC50 (Malme-3M; [8]): 32.3 µM
GI50 (DU-145): 5.8 µM
TGI (DU-145): 12.7 µM
CC50 (DU-145; [8]): 27.7 µM
GI50 (KM12): 0.6 µM
TGI (KM12): 8.6 µM
CC50 (KM12; [8]): 28.3 µM
GI50 ([3]; COLO 205): 1 µM
TGI ([3]; COLO 205): 2.3 µM
CC50 ([3]; COLO 205, read-out: LC50 (the source's name)): 7.2 µM
GI50 (HCT-15): 2.6 µM
TGI (HCT-15): 9.7 µM
CC50 (HCT-15; [8]): 25.9 µM
GI50 ([4]; HCC 2998): 7.9 µM
TGI ([4]; HCC 2998): 17.9 µM
CC50 ([4]; HCC 2998, read-out: LC50 (the source's name)): > 50 µM
GI50 (SK-MEL-5): 0.6 µM
TGI (SK-MEL-5): 3.8 µM
CC50 (SK-MEL-5; [8]): 15.6 µM
GI50 (ACHN): 4.9 µM
TGI (ACHN): 13 µM
CC50 (ACHN; [8]): 31.5 µM
GI50 (SK-MEL-28): 0.9 µM
TGI (SK-MEL-28): 9.9 µM
CC50 (SK-MEL-28; [8]): 31.8 µM
GI50 (A498): 15 µM
TGI (A498): 33.5 µM
CC50 (A498; [8]): > 50 µM
GI50 [5]: 0.7 µM
TGI [5]: 1.5 µM
CC50 [5, 8]: 3.6 µM
GI50 (T47D): 1.1 µM
TGI (T47D): 3.8 µM
CC50 (T47D; [8]): 24.8 µM
GI50 (NCI-H460): 1.3 µM
TGI (NCI-H460): 8 µM
CC50 (NCI-H460; [8]): 30.5 µM
GI50 (UACC-257): 8.3 µM
TGI (UACC-257): 27.8 µM
CC50 (UACC-257; [8]): > 50 µM
GI50 (NCI-H226): 8.9 µM
TGI (NCI-H226): 17.4 µM
CC50 (NCI-H226; [8]): 34.2 µM
GI50 (HT-29): 1.2 µM
TGI (HT-29): 3.9 µM
CC50 (HT-29; [8]): 12.4 µM
GI50 (OVCAR-3): 0.6 µM
TGI (OVCAR-3): 1.4 µM
CC50 (OVCAR-3; [8]): 3.1 µM
half-life [6]: 4.9 h
GI50 (NCI-H322M): 7.1 µM
TGI (NCI-H322M): 20.1 µM
CC50 (NCI-H322M; [8]): > 50 µM
GI50 ([7]; SF-539): 2 µM
TGI ([7]; SF-539): 9.4 µM
CC50 ([7]; SF-539, read-out: LC50 (the source's name)): 27.3 µM
